Source: PubChem
Shown are actives, neighbours in structure and some others; about 1.8% of the full set was active somewhere.
mABHD4 FP: ABHD4 inhibitors, primary screen, biochemical, fluorescence polarization, mouse; 0.54% of 370,000 active; inhibition, % at 8.92 µM; purified mABHD4, FP-Rh probe fluorescence polarization; AID 720543, 2013; (Lyso)-N-acylphosphatidylethanolamine lipase (Mus musculus), Q8VD66;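 active = inhibition exceeding the mean over every tested compound plus 3 SD, cut at about 30% in these data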
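Assay system: Wild-type mouse ABHD4 protein | Medium: HEPES pH 7.0 buffer, 150 mM NaCl, 0.01% Pluronic F-127 | Incubation: Enzyme–compound pre-incubation 45 min, then probe 60 min, both 25 °C | Technique: Fluorescence polarization with parallel and perpendicular emission, 525/598 nm | Evaluation: % inhibition of FP-Rh probe binding versus controls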
ARNT-TACC3 inh: disruptors of ARNT/TACC3 protein interaction, primary screen, biochemical, AlphaScreen, single concentration | Transforming acidic coiled-coil-containing protein 3 (Homo sapiens), Q9Y6A5 | AlphaScreen His-ARNT PAS-B/GST-TACC3 binding, luminescence; TACC3 fragment carries E629A point mutation | inhibition, % at 9.99 µM | 0.66% of 390,000 active;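 active = mean inhibition of replicates at least 50% and at least half of replicates each reaching 50%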
HTRA1 inh: HTRA1 serine protease inhibitors, primary screen, biochemical, fluorescence polarization, HTS; 0.5% of 340,000 active; inhibition, % at 5.96 µM; Q92743; recombinant HTRA1, FP-rhodamine activity-based probe; in the data active = inhibition above about 36%
TCR CD3 inh: inhibitors of human TCR-CD3 interaction, primary screen, biochemical, fluorescence, TAMRA-labeled TCR probe | AID 651800, 2012 | 0.37% of 360,000 active | inhibition, % at 9.4 µM;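 note: recombinant mutant TCR 2C K166C tagged with TAMRA read by polarization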
SIAE primary: human SIAE inhibitors, primary screen, biochemical, fluorescence polarization, FP-Rh probe, 1536-well HTS; SIAE FP-Rh probe binding; inhibition, % at 9.66 µM; 0.69% of 370,000 active; AID 1053197, 2014;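 active = inhibition above a cutoff: mean of compounds within the control limits plus 3 SD of those, cut at about 17% in these data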
Target sequence (Q9HAT2 whole entry, looked up): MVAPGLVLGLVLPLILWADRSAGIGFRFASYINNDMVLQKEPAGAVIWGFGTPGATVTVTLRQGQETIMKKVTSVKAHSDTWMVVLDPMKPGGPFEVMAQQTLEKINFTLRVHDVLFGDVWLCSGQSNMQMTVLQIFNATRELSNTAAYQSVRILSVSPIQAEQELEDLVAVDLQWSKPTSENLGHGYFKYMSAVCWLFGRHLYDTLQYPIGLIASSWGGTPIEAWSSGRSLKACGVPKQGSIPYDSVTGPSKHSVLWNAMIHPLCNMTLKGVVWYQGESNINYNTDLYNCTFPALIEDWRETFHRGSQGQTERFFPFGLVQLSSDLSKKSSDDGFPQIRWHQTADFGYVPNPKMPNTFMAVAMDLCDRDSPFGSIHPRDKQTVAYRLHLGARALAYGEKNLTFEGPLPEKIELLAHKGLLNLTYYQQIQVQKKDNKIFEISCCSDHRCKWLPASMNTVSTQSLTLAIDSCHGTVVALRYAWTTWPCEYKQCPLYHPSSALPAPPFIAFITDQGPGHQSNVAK
AlphaScreen ctr: AlphaScreen signal interference compounds, dose response, artefact control for ARNT-TACC3 interaction inhibitor project, biochemical, luminescence, cherry-pick; shares compounds with ARNT-TACC3 inh; His-ARNT PASB-GST AlphaScreen artifact counter-screen; AC50, µM (series often up to 68 µM); 50% of 1,200 active; AID 651705, 2012;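 active = every separate test run was called active for a drop in luminescence, with AC50 within twice the top valid dose, actives reach about 71 µM in these data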
BSA TAMRA ctr: compounds interfering with TAMRA-BSA probe, counter-screen for TCR-CD3 interaction inhibitor project, biochemical, fluorescence, TAMRA-labeled BSA. 10% of 1,200 active. TAMRA-labeled BSA probe fluorescence counterscreen. inhibition, % at 9.4 µM. AID 652035, 2013. shares compounds with TCR CD3 inh; in the data active = inhibition above about 23%
TCR-CD3 conf: TCR-CD3 interaction inhibitors, retest, confirmation, biochemical, fluorescence, TAMRA-labeled TCR probe; TAMRA-labeled TCR probe fluorescence binding assay; 48% of 1,200 active; AID 652036, 2013; shares compounds with TCR CD3 inh; inhibition, % at 9.4 µM
mABHD4 conf: ABHD4 inhibitors, retest, confirmation, biochemical, fluorescence polarization, mouse | AID 720658, 2013 | inhibition, % at 8.92 µM | 55% of 1,800 active | shares compounds with mABHD4 FP | purified mABHD4, FP-Rh probe fluorescence polarization;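 active = mean inhibition across replicates above the hit cutoff set in the primary screen, cut at about 30% in these data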
SIAE inh conf: human SIAE inhibitors, retest, confirmation, biochemical, fluorescence polarization, FP-Rh probe, triplicate; shares compounds with SIAE primary; SIAE FP-Rh activity-based probe; inhibition, % at 9.66 µM; 13% of 2,300 active; AID 1117263, 2014;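 active = mean inhibition of the replicates above the hit cutoff set in the primary screen, cut at about 17% in these data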;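 note: inhibitors lower polarization as more probe stays unbound to SIAE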
Hits are given with their value; - = inactive; . = not tested or not shown; + = active, no number; ! = a repeat was not active. Cut-off read from the data, not from the text of the source, unless noted: active = inhibition above about 19%; inactive = the rest.

SMILES | mABHD4 FP | ARNT-TACC3 inh | HTRA1 inh | TCR CD3 inh | SIAE primary | AlphaScreen ctr | others
C#CCOCCOCCOCCNc1nc(N2CCN(C(=O)[C@H](CCC(=O)O)n3cc([C@@H](N)CCCCN)nn3)CC2)nc(N2CCN(C(=O)[C@H](CCC(=O)O)n3cc([C@@H](N)CCCCN)nn3)CC2)n1 | - | - | - | - | - | .
CCCC(O)(c1ccccc1)C(CN1CCOCC1)c1ccccc1 (stereo unspecified) | - | - | - | - | - | .
CCOC(=O)c1cnc(-n2[nH]c(C)cc2=O)[nH]c1=O | - | 70 | . | - | - | 13µM
Cc1cccc(Nc2nc(-c3ccccn3)cs2)n1 | - | 72.7 | - | - | - | 46.7µM
NC(=O)c1[nH]cnc1N | - | 69.4! | - | - | - | -
O=S(=O)(c1ccc(N2CCCC2)nc1)N1CCCC1 | - | - | - | - | - | .
Nc1nc(NC(=O)CCCC(=O)O)nn1-c1ccccc1 | - | - | - | - | - | .
Cc1ccc(-c2nnc(SCC(=O)c3ccc(O)c(O)c3)n2-c2ccc(Cl)cc2)cc1 | - | . | . | . | - | .
C#CCOCCOCCOCCNc1nc(N2CCN(C(=O)Cn3cc(CCCCN)nn3)CC2)nc(N2CCN(C(=O)[C@H](CCCCN)n3cc(CCCC)nn3)CC2)n1 | - | 32 | - | - | - | -
O=C(COC(=O)c1ccc(O)cc1)Nc1ncc(Cl)cc1Cl | - | - | - | - | - | .
C[C@@H]1CN([C@@H](C)CO)C(=O)c2cccc(NS(=O)(=O)c3ccccc3)c2O[C@@H]1CN(C)Cc1ccc(C(=O)O)cc1 | . | - | . | . | . | .
NC(=O)CSc1nnc(-c2ccc(O)cc2)n1Cc1ccco1 | - | 38.4 | - | - | - | 27.8µM
N[C@H]1CC[C@@H](CCn2cc(-c3ccccn3)nn2)O[C@H]1CO | . | 74.8 | . | . | . | 6.03µM
Cc1oc(C(=O)O)cc1COc1cccc2cccnc12 | - | 59 | - | - | - | -
Cc1noc(C)c1NC(=O)N(C)C[C@@H]1OCCCC[C@H](C)Oc2ccc(NC(=O)Nc3ccccc3)cc2C(=O)N([C@H](C)CO)C[C@@H]1C | . | - | . | . | . | .
CN(Cc1cnc2nc(N)nc(N)c2n1)c1ccc(C(=O)NC(CCC(=O)O)C(=O)O)cc1 (stereo unspecified) | - | 15.4 | - | - | - | -
COc1cccc(C(=O)Nc2nnc(-c3cccs3)o2)c1 | - | 52 | - | - | - | 67µM
CCCC#Cc1cnc2c(c1)C(=O)N([C@H](C)CO)C[C@H](C)[C@H](CN(C)Cc1ccncc1)O2 | . | - | . | . | . | .
COc1ccc(COc2cc(-c3cccc(OC)c3)nc3ccc(NC(=O)c4ccc(OC)cc4)cc23)cc1 | - | . | - | - | - | .
COc1ccccc1NC(=O)CSc1ccc(-c2ccccn2)nn1 | - | 55 | - | - | - | 14µM
CCNC(=O)C(=O)N/N=C/c1cc([N+](=O)[O-])ccc1O | - | 61 | - | - | - | 25µM
Cc1noc(C)c1S(=O)(=O)Nc1ccc2c(c1)C(=O)N([C@@H](C)CO)C[C@@H](C)[C@H](CN(C)Cc1ccc(C(=O)O)cc1)O2 | . | - | . | . | . | .
CCCNC(=O)C[C@@H]1C[C@@H]2c3cc(NC(=O)NC4CCCCC4)ccc3O[C@@H]2[C@@H](CO)O1 | . | - | . | . | . | .
CO[C@H]1CN(C)C(=O)c2cc(NS(=O)(=O)CC(F)(F)F)ccc2OC[C@H](C)N(Cc2cccnc2)C[C@@H]1C | . | + | . | . | . | -
COc1ccc(-c2nc(C#N)c(N3CCCCC3)o2)cc1 | - | 54 | - | - | - | 71µM
SMILES | mABHD4 FP | ARNT-TACC3 inh | HTRA1 inh | TCR CD3 inh | SIAE primary | AlphaScreen ctr | others
CCOc1ccc(CSC(=N)N)cc1 | - | - | - | - | - | .
CCOc1ccc(N(CC(=O)Nc2ccc(OC)cc2OC)S(=O)(=O)c2c(C)[nH]c(=O)[nH]c2=O)cc1 | - | 57.7 | - | - | - | 10.4µM
CCOc1ccc(N=c2scc(-c3ccccc3)n2CCO)cc1 | - | - | - | - | - | .
C/C=C/c1ccc([C@H]2[C@@H](CO)N(c3nc(-c4ccccc4)cs3)[C@H]2C#N)cc1 | . | - | . | . | . | .
COc1cccc(S(=O)(=O)N[C@@H]2CC[C@H](CC(=O)NCc3ccc(Cl)cc3)O[C@H]2CO)c1 | . | - | . | . | . | .
COc1cccc(/C=N/Nc2nc3ccccc3[nH]2)c1O | - | 58 | - | - | 17 | - | SIAE inh conf=-
COCCn1c(N)c(C(=O)NCc2cccs2)c2nc3ccccc3nc21 | - | 51.0 | - | - | - | -
CC1=Nn2c(nnc2-c2ccccn2)SC1 | - | 44.1 | - | - | - | -
COc1ccccc1N(CC(=O)Nc1ccccc1C)S(C)(=O)=O | - | - | - | - | - | .
C#CCOCCOCCOCCNc1nc(N2CCN(C(=O)C([C@@H](C)O)n3cc([C@@H](N)CCCCN)nn3)CC2)nc(N2CCN(C(=O)[C@H](CO)n3cc([C@@H](N)C(C)C)nn3)CC2)n1 (stereo partly specified) | - | - | - | - | - | .
